Measurements as given in article PMC7408256 (ACS Omega, 2020).

What was measured:
[1] = tested on: EKVX; experiment: NCI one-dose screen: EKVX; assay type: cell-based; conditions: Homo sapiens, read-out: Growth inhibition percentage (GI %)
In short: (§1)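 Cells grown in RPMI 1640 with 5% FBS and 2 mM L-glutamine, seeded at 5000–40,000 cells/well, preincubated 24 h at 37 °C and 5% CO2. Time-zero plates were TCA-fixed. Test compound (DMSO stock diluted in gentamicin medium) was added at a final 10^-5 M for 48 h. Cells were TCA-fixed (80% for suspension lines), SRB-stained and read at 515 nm. GI% = 100 − % growth versus untreated control.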

[2] = tested on: newly formed blood capillaries of HET-CAM; experiment: HET-CAM angiogenesis study; assay type: in vivo, hen
In short: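 Fertilized hen eggs were incubated 9 days at 37 °C with rotation, in groups of three. Test compound at 40 μM in 40 μL of 40% DMSO in saline was dropped onto a 5 mm filter-paper disc on the CAM. Control got 40 μL vehicle. On day 11 each egg was angiographed. Newly formed small vessels within a 100 mm2 circle were counted by image analysis. One-way ANOVA with Dunnett's test.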

[3] = tested on: SR; experiment: NCI one-dose screen: SR; assay type: cell-based; conditions: Homo sapiens, read-out: Growth inhibition percentage (GI %)
In short: (§2)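 Human tumour lines grown in RPMI 1640 with 5% FBS and 2 mM L-glutamine, seeded at 5000–40,000 cells/well, 24 h at 37 °C, 5% CO2. Time-zero plates TCA-fixed. Test compound (DMSO stock at 400× final) added to a final 10 µM, 48 h at 37 °C. Cells fixed with cold TCA (50% adherent, 80% suspension) and stained with sulforhodamine B; absorbance read at 515 nm. GI% = 100 − % growth relative to untreated control.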

[4] = tested on: SNB-19; experiment: NCI one-dose screen: SNB-19; assay type: cell-based; conditions: Homo sapiens, SNB-19, read-out: Growth inhibition percentage (GI %)
In short: as §1

[5] = tested on: NCI-H460; experiment: NCI one-dose screen: NCI-H460; assay type: cell-based; conditions: Homo sapiens, NCI-H460, read-out: Growth inhibition percentage (GI %)
In short: as §1

[6] = tested on: MCF7; experiment: NCI one-dose screen: MCF7; assay type: cell-based; conditions: Homo sapiens, MCF7, read-out: Growth inhibition percentage (GI %)
In short: as §1

[7] = tested on: 786-0; experiment: NCI one-dose screen: 786-0; assay type: cell-based; conditions: Homo sapiens, 786-0, read-out: Growth inhibition percentage (GI %)
In short: as §1

[8] = tested on: MOLT-4; experiment: NCI one-dose screen: MOLT-4; assay type: cell-based; conditions: Homo sapiens, MOLT-4, read-out: Growth inhibition percentage (GI %)
In short: as §1

[9] = tested on: MDA-MB-231; experiment: NCI one-dose screen: MDA-MB-231; assay type: cell-based; conditions: Homo sapiens, MDA-MB-231, read-out: Growth inhibition percentage (GI %)
In short: as §1

[10] = tested on: SF-539; experiment: NCI one-dose screen: SF-539; assay type: cell-based; conditions: Homo sapiens, SF-539, read-out: Growth inhibition percentage (GI %)
In short: as §1

[11] = tested on: SK-MEL-2; experiment: NCI one-dose screen: SK-MEL-2; assay type: cell-based; conditions: Homo sapiens, SK-MEL-2, read-out: Growth inhibition percentage (GI %)
In short: as §1

[12] = tested on: RXF 393; experiment: NCI one-dose screen: RXF 393; assay type: cell-based; conditions: Homo sapiens, RXF 393, read-out: Growth inhibition percentage (GI %)
In short: as §1

[13] = tested on: K-562; experiment: NCI one-dose screen: K-562; assay type: cell-based; conditions: Homo sapiens, K562, read-out: Growth inhibition percentage (GI %)
In short: as §1

[14] = tested on: HCT-116; experiment: NCI one-dose screen: HCT-116; assay type: cell-based; conditions: Homo sapiens, HCT-116, read-out: Growth inhibition percentage (GI %), HCT-116, colon cancer; single dose 10 μM
In short: as §1

[15] = tested on: NCI 58 human cell lines; experiment: NCI one-dose screen: whole panel summary; assay type: cell-based
In short: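 NCI 58-line single-dose screen in nine subpanels. Cells were exposed for 48 h at 37 °C to a final 10 µM test compound. Growth was measured by sulforhodamine B staining against time-zero and untreated-control plates. For each compound, percent growth relative to untreated cells was averaged across the panel as mean % growth. GI% per line = 100 − % growth.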

[16] = tested on: OVCAR-3; experiment: NCI one-dose screen: OVCAR-3; assay type: cell-based; conditions: Homo sapiens, OVCAR-3, read-out: Growth inhibition percentage (GI %)
In short: as §1

[17] = tested on: HCC-2998; experiment: NCI one-dose screen: HCC-2998; assay type: cell-based; conditions: Homo sapiens, HCC 2998, read-out: Growth inhibition percentage (GI %)
In short: as §1

[18] = tested on: chick embryos / HET-CAM; experiment: HET-CAM mortality and toxicity; assay type: in vivo, hen; conditions: 40 μM, 40 μL in 40% DMSO in sterile saline, applied 9th day, examined 11th day
In short: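 Hen eggs were incubated at 37 °C with 2-hourly rotation and candled on day 5; dead eggs were excluded. A window was opened and taped. On day 9, 40 μL of test compound (40 or 100 μM, in 40% or 100% DMSO in saline) went onto a 5 mm filter disc at a low-vessel-density CAM area, 3 eggs/concentration. Embryo toxicity and mortality were assessed by candling on day 11.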

[19] = tested on: A549/ATCC; experiment: NCI one-dose screen: A549/ATCC; assay type: cell-based; conditions: Homo sapiens, A549, read-out: Growth inhibition percentage (GI %)
In short: as §1

[20] = tested on: T-47D; experiment: NCI one-dose screen: T-47D; assay type: cell-based; conditions: Homo sapiens, T47D, read-out: Growth inhibition percentage (GI %)
In short: as §2

[21] = tested on: PC-3; experiment: NCI one-dose screen: PC-3; assay type: cell-based; conditions: Homo sapiens, PC-3, read-out: Growth inhibition percentage (GI %)
In short: as §1

[22] = tested on: TK-10; experiment: NCI one-dose screen: TK-10; assay type: cell-based; conditions: Homo sapiens, TK-10, read-out: Growth inhibition percentage (GI %)
In short: as §2

[23] = target: VEGFR2; conditions: cited from earlier work
[24] = target: c-Met kinase; conditions: read-out: IC50 c-Met; cited from earlier work
[25] = target: multiple tyrosine kinase; conditions: target not named at the place (multiple tyrosine kinase; context VEGFR2) ref 14; cited from earlier work
[26] = 40 μM, versus 40% DMSO negative control

For `O=C1Nc2ccccc2C1=NNc1nnc2n1N=C(c1ccccc1)CS2` [6a, 3-(2-(6-Phenyl-7H-[1,2,4]triazolo[3,4-b][1,3,4]thiadiazin-3-yl)hydrazineylidene)indolin-2-one], the inhibition at 10 µM [1] was 13%, the “increase in the number of newly formed blood capillaries” value [2, 26] was 33% and the inhibition at 10 µM [3] was 23%. It also gave an inhibition at 10 µM [4] of 17%, an inhibition at 10 µM [5] of 17% and an inhibition at 10 µM [6] of 29%. It also gave an inhibition at 10 µM [7] of 19%, an inhibition at 10 µM [8] of 13% and an inhibition at 10 µM [9] of 12%. The inhibition at 10 µM [10] was 18%, the inhibition at 10 µM [11] was 13% and the inhibition at 10 µM [12] was 18%. The inhibition at 10 µM [13] was 23%, the inhibition at 10 µM [14] was 14% and the “GI (range over the susceptible cell lines listed in the sentence)” value ([15]; single dose 10 μM, cell lines as listed in the sentence) was 35–57%. For the same compound, the inhibition at 10 µM [16] was 12% and the inhibition at 10 µM [17] was 19%.

With `Cc1ccc(C2=Nn3c(NN=C4C(=O)Nc5ccccc54)nnc3SC2)cc1` [6c, 3-(2-(6-(p-Tolyl)-7H-[1,2,4]triazolo[3,4-b][1,3,4]thiadiazin-3-yl)hydrazineylidene)-indolin-2-one] the “toxicity / mortality against HET-CAM and the chick embryos” value (“toxicity / mortality” for short) [18] was “toxic”.

For `COc1ccc(C2=Nn3c(N/N=C4\C(=O)Nc5ccc(F)cc54)nnc3SC2)cc1` [6j, 5-Fluoro-3-(2-(6-(4-methoxyphenyl)-7H-[1,2,4]triazolo[3,4-b][1,3,4]thiadiazin-3-yl) hydrazineylidene)indolin-2-one], the “toxicity / mortality” value [18] was “toxic”.

In the case of `COc1ccc(C2=Nn3c(NN=C4C(=O)Nc5ccc(Cl)cc54)nnc3SC2)cc1` [6l, 5-Chloro-3-(2-(6-(4-methoxyphenyl)-7H-[1,2,4]triazolo[3,4-b][1,3,4]thiadiazin-3-yl)hydrazineylidene)indolin-2-one], the inhibition at 10 µM [3] is reported as 23%, the inhibition at 10 µM [13] is reported as 15% and the inhibition at 10 µM [19] is reported as 23%. For the same compound, the “sensitive cell lines no.” value ([15]; number of cell lines of the panel with GI % shown (higher than 10%), 10 μM) was 6.

In the case of `COc1ccc(C2=Nn3c(NN=C4C(=O)Nc5ccc(OC)cc54)nnc3SC2)cc1` [6n, 5-Methoxy-3-(2-(6-(4-methoxyphenyl)-7H-[1,2,4]triazolo[3,4-b][1,3,4]thiadiazin-3-yl)hydrazineylidene)indolin-2-one], the “change in the number of blood vessels (in words)” value [2, 26] is reported as “significant decrease”, the “reduction in the number of newly formed blood capillaries (angiogenesis)” value ([2]; 40 μM, versus 40% DMSO negative control, 11th day) is reported as 27% and the inhibition at 10 µM [20] is reported as 15%. The inhibition at 10 µM [8] was 12%, the inhibition at 10 µM [21] was 10% and the inhibition at 10 µM [13] was 19%. It also gave an inhibition at 10 µM [19] of 29% and an inhibition at 10 µM [22] of 17%.

For `COc1ccc(C2=Nn3c(NN=C4C(=O)N(C)c5ccc(Cl)cc54)nnc3SC2)cc1` [6u, 5-Chloro-3-(2-(6-(4-methoxyphenyl)-7H-[1,2,4]triazolo[3,4-b][1,3,4]thiadiazin-3-yl)hydrazineylidene)-1-methylindolin-2-one], the “toxicity / mortality” value [18] was “toxic”.

In the case of `CCCN1C(=O)C(=NNc2nnc3n2N=C(c2ccc(OC)cc2)CS3)c2cc(Cl)ccc21` [6w, 5-Chloro-3-(2-(6-(4-methoxyphenyl)-7H-[1,2,4]triazolo[3,4-b][1,3,4]thiadiazin-3-yl)hydrazineylidene)-1-propylindolin-2-one], the “toxicity / mortality” value [18] is reported as “toxic”.

In the case of `COc1ccc(C2=Nn3c(NN=C4C(=O)N(Cc5ccccc5)c5ccccc54)nnc3SC2)cc1` [6x, 1-Benzyl-3-(2-(6-(4-methoxyphenyl)-7H-[1,2,4]triazolo[3,4-b][1,3,4]thiadiazin-3-yl)hydrazineylidene)indolin-2-one], the “change in the number of blood vessels (in words)” value [2, 26] is reported as “significant decrease”.

For `C[C@@H]1C[C@H]2[C@@H]3CCC4=CC(=O)C=C[C@]4(C)[C@@]3(F)[C@@H](O)C[C@]2(C)[C@@]1(O)C(=O)CO` [DEXA, dexamethasone, reference compound], the “reduction in the number of newly formed blood capillaries” value ([2]; DEXA 0.02 μg, positive control, versus 40% DMSO, P < 0.001) was 54%.

In the case of `Cc1[nH]c(/C=C2\C(=O)Nc3ccccc32)c(C)c1CCC(=O)O` [Orantinib], the Ki ([23]; read-out: Ki VEGFR2) is listed as 9 nM.

For `Cc1[nH]c(/C=C2\C(=O)Nc3ccc(S(=O)(=O)N(C)c4cccc(Cl)c4)cc32)c(C)c1C(=O)N1CCN(C)CC1` [SU11274], the IC50 [24] is listed as 12 nM.

For `Cc1[nH]c(/C=C2\C(=O)Nc3ccc(F)cc32)c(C)c1C(=O)NC[C@H](O)CN1CCOCC1` [SU14813], the IC50 ([23]; read-out: IC50 VEGFR2) is listed as 40 nM.

In the case of `CCN(CC)CCNC(=O)c1c(C)[nH]c(/C=C2\C(=O)Nc3ccc(F)cc32)c1C` [sunitinib], the Ki [25] is given as 9 nM.
